# Tested on: Acinetobacter baumannii
# Experiment: Antibacterial activity against imipenem-resistant Acinetobacter baumannii ISAB ab1254(r) by broth dilution method in presence of 2 ug/ml efflux pump inhibitor carbonyl cyanide m-chlorophenyl-hydrazone
# Type: functional
row,SMILES,MIC
1,C[C@@H](O)[C@H]1C(=O)N2C(C(=O)O)=C(S[C@@H]3CN[C@H](C(=O)N(C)C)C3)[C@H](C)[C@H]12 [MEROPENEM],3 µg/mL

# Tested on: Acinetobacter baumannii
# Experiment: Ratio of MIC for Acinetobacter baumannii ISAB ab8(r) to MIC for Acinetobacter baumannii ISAB ab8(r) in presence of 2 ug/ml efflux pump inhibitor carbonyl cyanide m-chlorophenyl-hydrazone
# Type: functional
row,SMILES,fold change (FC)
1,C[C@@H](O)[C@H]1C(=O)N2C(C(=O)O)=C(S[C@@H]3CN[C@H](C(=O)N(C)C)C3)[C@H](C)[C@H]12 [MEROPENEM],2

# Tested on: Acinetobacter baumannii
# Experiment: Ratio of MIC for Acinetobacter baumannii ISAB ab1254(r) to MIC for Acinetobacter baumannii ISAB […] in presence of 2 ug/ml efflux pump inhibitor carbonyl cyanide m-chlorophenyl-hydrazone
# Type: functional
row,SMILES,fold change (FC)
1,C[C@@H](O)[C@H]1C(=O)N2C(C(=O)O)=C(S[C@@H]3CN[C@H](C(=O)N(C)C)C3)[C@H](C)[C@H]12 [MEROPENEM],2

# Tested on: Acinetobacter baumannii
# Experiment: Antibacterial activity against imipenem-susceptible Acinetobacter baumannii ab3 by broth dilution method
# Type: functional
# Outline: (§1)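 Clinical isolates were collected at three Taiwan hospitals (1993–2003) and grown in tryptic soy broth at 37°C for 18 h. MIC by broth dilution following CLSI recommendations.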
row,SMILES,MIC
1,C[C@@H](O)[C@H]1C(=O)N2C(C(=O)O)=C(S[C@@H]3CN[C@H](C(=O)N(C)C)C3)[C@H](C)[C@H]12 [MEROPENEM],0.38 µg/mL

# Tested on: Acinetobacter baumannii
# Experiment: Antibacterial activity against imipenem-susceptible Acinetobacter baumannii ab4 by broth dilution method
# Type: functional
# Outline: as §1
row,SMILES,MIC
1,C[C@@H](O)[C@H]1C(=O)N2C(C(=O)O)=C(S[C@@H]3CN[C@H](C(=O)N(C)C)C3)[C@H](C)[C@H]12 [MEROPENEM],0.5 µg/mL

# Tested on: Acinetobacter baumannii
# Experiment: Antibacterial activity against imipenem-susceptible Acinetobacter baumannii ab8 by broth dilution method
# Type: functional
# Outline: as §1
row,SMILES,MIC
1,C[C@@H](O)[C@H]1C(=O)N2C(C(=O)O)=C(S[C@@H]3CN[C@H](C(=O)N(C)C)C3)[C@H](C)[C@H]12 [MEROPENEM],0.5 µg/mL

# Tested on: Acinetobacter baumannii
# Experiment: Antibacterial activity against imipenem-susceptible Acinetobacter baumannii ab12 by broth dilution method
# Type: functional
# Outline: as §1
row,SMILES,MIC
1,C[C@@H](O)[C@H]1C(=O)N2C(C(=O)O)=C(S[C@@H]3CN[C@H](C(=O)N(C)C)C3)[C@H](C)[C@H]12 [MEROPENEM],0.5 µg/mL

# Tested on: Acinetobacter baumannii
# Experiment: Antibacterial activity against imipenem-susceptible Acinetobacter baumannii ab20 by broth dilution method
# Type: functional
# Outline: as §1
row,SMILES,MIC
1,C[C@@H](O)[C@H]1C(=O)N2C(C(=O)O)=C(S[C@@H]3CN[C@H](C(=O)N(C)C)C3)[C@H](C)[C@H]12 [MEROPENEM],0.75 µg/mL

# Tested on: Acinetobacter baumannii
# Experiment: Antibacterial activity against imipenem-susceptible Acinetobacter baumannii ab1308 by broth dilution method
# Type: functional
# Outline: (§2)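 Clinical A. baumannii isolates collected at three Taiwanese hospitals, routinely grown in tryptic soy broth at 37°C for 18 h. MICs (μg ml⁻¹) were determined by broth dilution following CLSI recommendations, or by Etest strips following the manufacturer's instructions.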
row,SMILES,MIC
1,C[C@@H](O)[C@H]1C(=O)N2C(C(=O)O)=C(S[C@@H]3CN[C@H](C(=O)N(C)C)C3)[C@H](C)[C@H]12 [MEROPENEM],0.75 µg/mL

# Tested on: Acinetobacter baumannii
# Experiment: Antibacterial activity against imipenem-susceptible Acinetobacter baumannii ab1254 by broth dilution method
# Type: functional
# Outline: as §1
row,SMILES,MIC
1,C[C@@H](O)[C@H]1C(=O)N2C(C(=O)O)=C(S[C@@H]3CN[C@H](C(=O)N(C)C)C3)[C@H](C)[C@H]12 [MEROPENEM],0.75 µg/mL

# Tested on: Acinetobacter baumannii
# Experiment: Antibacterial activity against imipenem-susceptible Acinetobacter baumannii ab1316 by broth dilution method
# Type: functional
# Outline: as §2
row,SMILES,MIC
1,C[C@@H](O)[C@H]1C(=O)N2C(C(=O)O)=C(S[C@@H]3CN[C@H](C(=O)N(C)C)C3)[C@H](C)[C@H]12 [MEROPENEM],1.5 µg/mL

# Tested on: Acinetobacter baumannii
# Experiment: Antibacterial activity against imipenem-intermediate Acinetobacter baumannii ab1297 by broth dilution method
# Type: functional
# Outline: as §2
row,SMILES,MIC
1,C[C@@H](O)[C@H]1C(=O)N2C(C(=O)O)=C(S[C@@H]3CN[C@H](C(=O)N(C)C)C3)[C@H](C)[C@H]12 [MEROPENEM],32 µg/mL

# Tested on: Acinetobacter baumannii
# Experiment: Antibacterial activity against imipenem-resistant Acinetobacter baumannii ab1265 by broth dilution method
# Type: functional
# Outline: as §1
row,SMILES,MIC
1,C[C@@H](O)[C@H]1C(=O)N2C(C(=O)O)=C(S[C@@H]3CN[C@H](C(=O)N(C)C)C3)[C@H](C)[C@H]12 [MEROPENEM],> 32 µg/mL

# Tested on: Acinetobacter baumannii
# Experiment: Antibacterial activity against imipenem-resistant Acinetobacter baumannii ab1266 by broth dilution method
# Type: functional
# Outline: as §1
row,SMILES,MIC
1,C[C@@H](O)[C@H]1C(=O)N2C(C(=O)O)=C(S[C@@H]3CN[C@H](C(=O)N(C)C)C3)[C@H](C)[C@H]12 [MEROPENEM],> 32 µg/mL

# Tested on: Acinetobacter baumannii
# Experiment: Antibacterial activity against imipenem-resistant Acinetobacter baumannii abh9 by broth dilution method
# Type: functional
# Outline: as §1
row,SMILES,MIC
1,C[C@@H](O)[C@H]1C(=O)N2C(C(=O)O)=C(S[C@@H]3CN[C@H](C(=O)N(C)C)C3)[C@H](C)[C@H]12 [MEROPENEM],> 32 µg/mL

# Tested on: Acinetobacter baumannii
# Experiment: Antibacterial activity against imipenem-resistant Acinetobacter baumannii abh11 by broth dilution method
# Type: functional
# Outline: as §1
row,SMILES,MIC
1,C[C@@H](O)[C@H]1C(=O)N2C(C(=O)O)=C(S[C@@H]3CN[C@H](C(=O)N(C)C)C3)[C@H](C)[C@H]12 [MEROPENEM],> 32 µg/mL

# Tested on: Acinetobacter baumannii
# Experiment: Antibacterial activity against imipenem-resistant Acinetobacter baumannii abh13 by broth dilution method
# Type: functional
# Outline: as §1
row,SMILES,MIC
1,C[C@@H](O)[C@H]1C(=O)N2C(C(=O)O)=C(S[C@@H]3CN[C@H](C(=O)N(C)C)C3)[C@H](C)[C@H]12 [MEROPENEM],> 32 µg/mL

# Tested on: Acinetobacter baumannii
# Experiment: Antibacterial activity against imipenem-resistant Acinetobacter baumannii abh14 by broth dilution method
# Type: functional
# Outline: as §1
row,SMILES,MIC
1,C[C@@H](O)[C@H]1C(=O)N2C(C(=O)O)=C(S[C@@H]3CN[C@H](C(=O)N(C)C)C3)[C@H](C)[C@H]12 [MEROPENEM],> 32 µg/mL

# Tested on: Acinetobacter baumannii
# Experiment: Antibacterial activity against imipenem-resistant Acinetobacter baumannii abh17 by broth dilution method
# Type: functional
# Outline: as §1
row,SMILES,MIC
1,C[C@@H](O)[C@H]1C(=O)N2C(C(=O)O)=C(S[C@@H]3CN[C@H](C(=O)N(C)C)C3)[C@H](C)[C@H]12 [MEROPENEM],16 µg/mL

# Tested on: Acinetobacter baumannii
# Experiment: Antibacterial activity against imipenem-resistant Acinetobacter baumannii abh18 by broth dilution method
# Type: functional
# Outline: as §1
row,SMILES,MIC
1,C[C@@H](O)[C@H]1C(=O)N2C(C(=O)O)=C(S[C@@H]3CN[C@H](C(=O)N(C)C)C3)[C@H](C)[C@H]12 [MEROPENEM],32 µg/mL

# Tested on: Acinetobacter baumannii
# Experiment: Antibacterial activity against imipenem-resistant Acinetobacter baumannii abh20 by broth dilution method
# Type: functional
# Outline: as §1
row,SMILES,MIC
1,C[C@@H](O)[C@H]1C(=O)N2C(C(=O)O)=C(S[C@@H]3CN[C@H](C(=O)N(C)C)C3)[C@H](C)[C@H]12 [MEROPENEM],32 µg/mL

# Tested on: Acinetobacter baumannii
# Experiment: Antibacterial activity against imipenem-resistant Acinetobacter baumannii abh26 by broth dilution method
# Type: functional
# Outline: as §1
row,SMILES,MIC
1,C[C@@H](O)[C@H]1C(=O)N2C(C(=O)O)=C(S[C@@H]3CN[C@H](C(=O)N(C)C)C3)[C@H](C)[C@H]12 [MEROPENEM],32 µg/mL

# Tested on: Acinetobacter baumannii
# Experiment: Antibacterial activity against imipenem-resistant Acinetobacter baumannii abh29 by broth dilution method
# Type: functional
# Outline: as §1
row,SMILES,MIC
1,C[C@@H](O)[C@H]1C(=O)N2C(C(=O)O)=C(S[C@@H]3CN[C@H](C(=O)N(C)C)C3)[C@H](C)[C@H]12 [MEROPENEM],> 32 µg/mL

# Tested on: Acinetobacter baumannii
# Experiment: Antibacterial activity against imipenem-resistant Acinetobacter baumannii abh36 by broth dilution method
# Type: functional
# Outline: as §1
row,SMILES,MIC
1,C[C@@H](O)[C@H]1C(=O)N2C(C(=O)O)=C(S[C@@H]3CN[C@H](C(=O)N(C)C)C3)[C@H](C)[C@H]12 [MEROPENEM],> 32 µg/mL

# Tested on: Acinetobacter baumannii
# Experiment: Antibacterial activity against imipenem-resistant Acinetobacter baumannii abh37 by broth dilution method
# Type: functional
# Outline: as §1
row,SMILES,MIC
1,C[C@@H](O)[C@H]1C(=O)N2C(C(=O)O)=C(S[C@@H]3CN[C@H](C(=O)N(C)C)C3)[C@H](C)[C@H]12 [MEROPENEM],32 µg/mL

# Tested on: Acinetobacter baumannii
# Experiment: Antibacterial activity against imipenem-resistant Acinetobacter baumannii abh39 by broth dilution method
# Type: functional
# Outline: as §1
row,SMILES,MIC
1,C[C@@H](O)[C@H]1C(=O)N2C(C(=O)O)=C(S[C@@H]3CN[C@H](C(=O)N(C)C)C3)[C@H](C)[C@H]12 [MEROPENEM],32 µg/mL

# Tested on: Acinetobacter baumannii
# Experiment: Antibacterial activity against imipenem-resistant Acinetobacter baumannii ISAB ab8(r) by broth dilution method
# Type: functional
row,SMILES,MIC
1,C[C@@H](O)[C@H]1C(=O)N2C(C(=O)O)=C(S[C@@H]3CN[C@H](C(=O)N(C)C)C3)[C@H](C)[C@H]12 [MEROPENEM],8 µg/mL

# Tested on: Acinetobacter baumannii
# Experiment: Antibacterial activity against imipenem-resistant Acinetobacter baumannii ISAB ab1254(r) by broth dilution method
# Type: functional
row,SMILES,MIC
1,C[C@@H](O)[C@H]1C(=O)N2C(C(=O)O)=C(S[C@@H]3CN[C@H](C(=O)N(C)C)C3)[C@H](C)[C@H]12 [MEROPENEM],6 µg/mL

# Tested on: Acinetobacter baumannii
# Experiment: Antibacterial activity against imipenem-resistant Acinetobacter baumannii ISAB ab8(r) by broth dilution method in presence of 2 ug/ml efflux pump inhibitor carbonyl cyanide m-chlorophenyl-hydrazone
# Type: functional
row,SMILES,MIC
1,C[C@@H](O)[C@H]1C(=O)N2C(C(=O)O)=C(S[C@@H]3CN[C@H](C(=O)N(C)C)C3)[C@H](C)[C@H]12 [MEROPENEM],4 µg/mL
